Values after ≈ are worked out from the molar mass of the structure shown.

Experiment [1] has as its system Escherichia coli. As to the kind of experiment: Antibacterial activity against Escherichia coli at 10 to 100 ug/mL after 18 hrs by disk diffusion method. It counts as functional. The essentials:
(§1)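 Disk diffusion. Bacteria were subcultured in BHI for 18 h at 37 °C, then suspended in saline to McFarland standard. The suspension was mixed with sterile antibiotic agar at 40 °C and poured into plates. Paper disks of 6.0 mm were placed on nutrient agar. DMSO stock was diluted to 10, 20, 25, 50 and 100 per mL and applied to the disks. A DMSO disk served as negative control. Inhibition zones in mm were read after 18 h at 36 °C.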
Background: Agar diffusion results depend on both activity and mobility in agar.

Experiment [2] concerns Salmonella typhimurium. As to the kind of experiment: Antibacterial activity against Salmonella Typhimurium after 18 hrs by […]. It counts as functional, Salmonella enterica subsp. enterica serovar Typhimurium. The following applies: Salmonella enterica. The essentials:
(§2)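 MIC by tube macrodilution. Test compounds dissolved in DMSO, serially diluted to final […]. Each tube received 24 h old inoculum, standard inoculum […]. Incubated 18 h at 37 °C. MIC read visually as the lowest concentration preventing visible growth.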

Experiment [3] has as its system Staphylococcus aureus. As to the kind of experiment: Antibacterial activity against Staphylococcus aureus after 18 hrs by […]. In kind it is functional. The essentials:
as §2

For experiment [4], the system named is Salmonella typhimurium. As to the kind of experiment: Antibacterial activity against Salmonella Typhimurium at 10 to 100 ug/mL after 18 hrs by disk diffusion method. In kind it is functional, Salmonella enterica subsp. enterica serovar Typhimurium. The gist of the method:
as §1

For experiment [5], the system named is Staphylococcus aureus. As to the kind of experiment: Antibacterial activity against Staphylococcus aureus at 10 to 100 ug/mL after 18 hrs by disk diffusion method. It counts as functional. The gist of the method:
as §1

Experiment [6] concerns Streptococcus pyogenes. As to the kind of experiment: Antibacterial activity against Streptococcus pyogenes at 10 to 100 ug/mL after 18 hrs by disk diffusion method. It counts as functional. The essentials:
as §1

Experiment [7] deals with Streptococcus pyogenes. As to the kind of experiment: Antibacterial activity against Streptococcus pyogenes after 18 hrs by […]. It counts as functional. The gist of the method:
as §2

Experiment [8] relates to Escherichia coli. As to the kind of experiment: Antibacterial activity against Escherichia coli after 18 hrs by […]. It counts as functional. The essentials: as §2
The test system of experiment [9] is Salmonella typhimurium. As to the kind of experiment: Antibacterial activity against Salmonella Typhimurium at 30 ug after 18 hrs by disk diffusion method. In kind it is functional, Salmonella enterica subsp. enterica serovar Typhimurium. The conditions noted are these: Salmonella enterica, read-out: IZ. The gist of the method:
(§3)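 Amoxicillin […] disk, positive control in disk diffusion. Bacteria were subcultured in BHI for 18 h at 37 °C and suspended in saline to McFarland standard. Seeded antibiotic agar was poured into plates and 6.0 mm paper disks placed. Inhibition zone in mm was read after 18 h at 36 °C.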

Experiment [10] deals with Staphylococcus aureus. As to the kind of experiment: Antibacterial activity against Staphylococcus aureus at 30 ug after 18 hrs by disk diffusion method. In kind it is functional. The conditions noted are these: read-out: IZ. The essentials: as §3
Experiment [11] relates to Streptococcus pyogenes. As to the kind of experiment: Antibacterial activity against Streptococcus pyogenes at 30 ug after 18 hrs by disk diffusion method. In kind it is functional. The following applies: read-out: IZ. The essentials:
as §3

Experiment [12] deals with Escherichia coli. As to the kind of experiment: Antibacterial activity against Escherichia coli at 30 ug after 18 hrs by disk diffusion method. It counts as functional. The conditions noted are these: read-out: IZ. The essentials: as §3

As usually defined, the MIC is the smallest concentration in the dilution series that meets the test's criterion for growth inhibition. A higher MIC goes with weaker potency. Turning to `Cc1ccc(NC(=S)N/N=C2\CC[C@@]3(C)C(=CC[C@H]4[C@@H]5CC[C@H]([C@H](C)CCCC(C)C)[C@@]5(C)CC[C@@H]43)C2)cc1`, the “inhibition zone (IZ)” value is 10.2 mm with Escherichia coli [1], 10.2 mm in the experiment on Salmonella typhimurium [4], 12.6 mm with Staphylococcus aureus [5] and 11.5 mm with Streptococcus pyogenes [6]. For the same molecule, the MIC came to 128 µg/mL (≈ 234 µM) with Salmonella typhimurium [2], 256 µg/mL (≈ 467 µM) against Staphylococcus aureus [3], 256 µg/mL (≈ 467 µM) against Streptococcus pyogenes [7] and 128 µg/mL (≈ 234 µM) in the experiment on Escherichia coli [8].
Turning to `Cc1ccccc1NC(=S)N/N=C1\CC[C@@]2(C)C(=CC[C@H]3[C@@H]4CC[C@H]([C@H](C)CCCC(C)C)[C@@]4(C)CC[C@@H]32)C1`, the “inhibition zone (IZ)” value was 14.2 mm with Escherichia coli [1], 12.4 mm with Salmonella typhimurium [4], 14.2 mm in the experiment on Staphylococcus aureus [5] and 12.8 mm in the experiment with Streptococcus pyogenes [6]. The MIC turned out to be 128 µg/mL (≈ 234 µM) in the experiment with Salmonella typhimurium [2], 64 µg/mL (≈ 117 µM) in the experiment on Staphylococcus aureus [3], 64 µg/mL (≈ 117 µM) against Streptococcus pyogenes [7] and 128 µg/mL (≈ 234 µM) in the experiment on Escherichia coli [8].
For `Cc1cccc(NC(=S)N/N=C2\CC[C@@]3(C)C(=CC[C@H]4[C@@H]5CC[C@H]([C@H](C)CCCC(C)C)[C@@]5(C)CC[C@@H]43)C2)c1`, the “inhibition zone (IZ)” value in the experiment with Escherichia coli [1] was found to be 11.2 mm; with Salmonella typhimurium [4], 10.6 mm; in the experiment on Staphylococcus aureus [5], 12.4 mm; in the experiment with Streptococcus pyogenes [6], 10.6 mm. In addition, the MIC against Salmonella typhimurium [2] came to 128 µg/mL (≈ 234 µM); with Staphylococcus aureus [3] it was 128 µg/mL (≈ 234 µM); in the experiment with Streptococcus pyogenes [7], 128 µg/mL (≈ 234 µM); against Escherichia coli [8], 256 µg/mL (≈ 467 µM).
For `CC1(C)S[C@@H]2[C@H](NC(=O)[C@H](N)c3ccc(O)cc3)C(=O)N2[C@H]1C(=O)O` [AMOXICILLIN], the MIC against Salmonella typhimurium [2], against Staphylococcus aureus [3], in the experiment with Streptococcus pyogenes [7] and in the experiment with Escherichia coli [8] was 32 µg/mL (≈ 87.6 µM) throughout. In addition, the zone of inhibition at 30 µg/disc with Salmonella typhimurium [9] came to 25.2 mm; with Staphylococcus aureus [10], 21 mm; in the experiment with Streptococcus pyogenes [11], 22.2 mm; in the experiment with Escherichia coli [12], 20 mm.

For the origin of these results see ChEMBL document CHEMBL1137698, “Synthesis, spectral studies and in vitro antibacterial activity of steroidal thiosemicarbazone and their palladium (Pd (II)) complexes” (2009).
